From PubChem BioAssay AID624466 (The Scripps Research Institute Molecular Screening Center, 2012)
Among all 360,000 compounds or so, about 5,400 (1.5%) were called active. The list comes from a sample in which actives are over-represented; it also holds similar structures and randomly drawn compounds. A number with no mark means an inactive call.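 Rule for the calls: active = inhibition above a per-plate cutoff, the mean inhibition of test compounds on that plate plus 3 SD (cut at about 49% in these data); inactive = the rest.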 Where a SMILES comes first, the peptide text is derived from it. The star is where a group is joined. Bz = O=C(c1ccccc1)*

biological target: Trace amine-associated receptor 1 (Homo sapiens) (UniProt Q96RJ0); assay: blockers of beta-PEA-driven TAAR1 calcium signal – Fluo-8 calcium fluorescence, CHO RD-HGA16 cells, primary screen (AID 624466); details: CHO RD-HGA16 TAAR1, Fluo-8 calcium fluorescence, antagonist; at 3 µM; active compounds read high;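 note: 0% = DMSO plus EC80 beta-PEA response and 100% = DMSO alone without agonist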
Sequence (Q96RJ0 whole entry, looked up, the tested form may be a part): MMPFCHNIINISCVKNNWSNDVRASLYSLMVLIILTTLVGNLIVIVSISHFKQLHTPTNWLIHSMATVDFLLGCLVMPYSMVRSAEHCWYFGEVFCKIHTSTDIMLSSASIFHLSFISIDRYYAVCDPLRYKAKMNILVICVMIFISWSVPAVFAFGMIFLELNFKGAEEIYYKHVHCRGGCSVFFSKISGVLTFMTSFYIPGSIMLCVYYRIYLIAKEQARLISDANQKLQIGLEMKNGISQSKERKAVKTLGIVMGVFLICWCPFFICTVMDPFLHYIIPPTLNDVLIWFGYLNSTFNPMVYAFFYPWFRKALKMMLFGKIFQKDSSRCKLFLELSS
How it was run: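 Test system: hTAAR1-expressing CHO RD-HGA16 cells, Gα16-coupled; Probe or stimulus: EC80 β-phenethylamine stimulus; Compound dosing: single nominal final test compound concentration of 3 µM; Timing: 140 s kinetic read after compound, 140 s after agonist; Signal: Fluo-8 calcium-sensitive fluorescence; Measure: % inhibition of agonist calcium response; Controls: DMSO and EC80 PEA controls.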

| Structure (SMILES) | inhibition |
| --- | --- |
| COc1ccc(-n2nc(C(=O)NCC(=O)N3CCC(C(N)=O)CC3)c3ccccc3c2=O)cc1OC | 1.2% |
| COc1ccc(-c2ccc3c(n2)CCCN3S(=O)(=O)c2ccc(C)cc2)cc1 | 24% |
| CCC(C(=O)OCC(=O)Nc1c(Cl)cc(Cl)cc1Cl)c1ccccc1 (stereo not drawn) | 15.1% |
| COc1ccc(Sc2ccc(NC(=O)c3cccc(Cl)c3)cc2C#N)cc1 | 48.8% (active) |
| C[C@@H]1CN([C@H](C)CO)S(=O)(=O)c2ccc(C#C[C@@H](C)O)cc2O[C@@H]1CN(C)Cc1ccc(-c2ccccc2)cc1 | -12.7% |
| COC(=O)c1c(-c2ccc(OC)cc2)c2c(c3c4cc(OC)ccc4n(S(=O)(=O)c4ccc(F)cc4)c13)C(=O)N(C)C2 | -12.2% |
| COc1ccc(Nc2ncc(F)c(N3CCOCC3)n2)cc1 | 7.62% |
| C/C(=N\N1CCN(Cc2ccc(C)cc2)CC1)c1ccco1 | -4.82% |
| CC(NCC(=O)Nc1cc(Cl)cc(Cl)c1)c1ccccc1 (stereo not drawn) | 3.33% |
| Cc1cc(C)n2c(Nc3c(C)cccc3C)c(CCc3ccccc3)nc2n1 | 5.85% |
| Cc1ccnc(NC(=O)C2CCN(S(=O)(=O)c3c(C)c(C)cc(C)c3C)CC2)c1 | 50% (active) |
| O=S1(=O)CC(N2CCN(Cc3ccccc3F)CC2)CN1Cc1cn(Cc2cccc(C(F)(F)F)c2)nn1 (stereo not drawn) | -13% |
| COc1ccc(CN(C)C(=O)Cc2ccsc2)c(OC)c1OC | -26.8% |
| COc1ccc(C(=O)NC(=S)NNC(=O)CCc2ccccc2)cc1 | 66.2% (active) |
| CCOC(=O)C1=C(c2ccccc2)O/C(=C(/C(=O)OC)C(F)(F)F)S1 | -4.35% |
| O=C(Nc1ccccc1N1CCOCC1)c1ccc(OCc2cscn2)cc1 | 29.3% |
| CSCCC(C(=O)NC(C)(C)C)n1c(-c2ccccc2)nc2ccccc21 (stereo not drawn) | -24.9% |
| O=C(NNC(=S)Nc1ccc(Br)cc1Cl)c1ccco1 | -2.77% |
| C[N+](C)(C)CCNC(=O)c1c[nH]c2ccccc12 | -17.1% |
| O=C(N[C@@H](Cc1ccccc1)C(=O)OCc1ccccc1)c1nc[nH]c1C(=O)N[C@@H](Cc1ccccc1)C(=O)OCc1ccccc1 | 15.8% |
| COCc1cc(N2CCN(C(=O)OC(C)(C)C)C[C@@H]2C)ccc1N1CCN(Cc2ccccc2)[C@H](C)C1 | -3.16% |

| Structure (SMILES) | inhibition |
| --- | --- |
| Cc1nc2ccc(NC(=O)N3CCC(c4ccccc4)C3)cc2nc1C (stereo not drawn) | -3.01% |
| C[C@@H]1CC2=C(C(=O)OC(C)(C)O2)[C@@H](C2CC2)O1 | -2.56% |
| Cc1ccc(C2CC(c3cccc(NS(C)(=O)=O)c3)=NN2S(C)(=O)=O)cc1 (stereo not drawn) | 0.27% |
| CC(=O)C[C@@H]1OC[C@H](C)N1S(=O)(=O)c1ccc(C)cc1 | -22.5% |
| Fc1ccccc1C(c1nnnn1Cc1ccc2c(c1)OCO2)N1CCN(Cc2ccccc2)CC1 (stereo not drawn) | 8.62% |
| C=CC[C@H](CC(=O)N(CCO)Cc1ccccc1)C(=O)N[C@@H](COC(=O)[C@@H](CC=C)Cc1ccc(F)cc1)Cc1ccccc1 | 61.4% (active) |
| Cc1ccc(C2=CSC3=NS(=O)(=O)CCN23)cc1C | 10.5% |
| C=CCN=C1NC(c2cccc(C(F)(F)F)c2)C(C(=O)OC)=C(C)N1C (stereo not drawn) | 5.15% |
| COC(=O)c1cc(S(=O)(=O)Nc2ccc(C)c(F)c2)c[nH]1 | 3.38% |
| NS(=O)(=O)c1ccc(CNC(=S)NC(=O)c2ccco2)cc1 | 6.18% |
| C[C@H](NC(=O)c1ccccc1)C(=O)OCC(=O)c1c[nH]c2ccccc12 | 52.1% (active) |
| Cc1ccn2c(=O)c(C(=O)NCCC3=CCCCC3)c(O)nc2c1 | 64.5% (active) |
| CCOC(=O)[C@]12CCC=C1N(Cc1cccc3ccccc13)C(=O)[C@H](CC(=O)NCc1cccc(C(F)(F)F)c1)C2 | -4.64% |
| C=CCN=C1NC(c2ccccc2)C(C(=O)OC)=C(C)N1Cc1ccc(C(F)(F)F)cc1 (stereo not drawn) | 31.4% |
| CC(C)(C)NC(=O)C(CCc1ccccc1)n1c(=O)c(-c2ccccc2)nc2ccccc21 (stereo not drawn) | -53.9% |
| COc1ccc(-n2c(-c3ccc(Cl)cc3)n[nH]c2=S)c(OC)c1 | -24.1% |
| CC(C)(C)c1ccc(NC(=O)COC(=O)CCc2nc3ccccc3c(=O)[nH]2)cc1 | 6.51% |
| CN(c1ccccc1)S(=O)(=O)c1ccc(NC(=O)COc2ccccc2)cc1 | 40.2% |
| COC(=O)[C@@]12C[C@@H](CC(=O)NCCCCc3ccccc3)C(=O)N(CCc3ccc(OC)c(OC)c3)C1=CCC(C)(C)C2 | 22.4% |
| Clc1ccc2nc(-c3ccccc3)nc(C(Cl)Cl)c2c1 | 2.4% |
| CCN=C1SC(CC(=O)Nc2ccc(C)cc2)C(=O)N1CC (stereo not drawn) | 57.5% (active) |

| Structure (SMILES) | inhibition |
| --- | --- |
| CC(C)c1ccc(OCC(O)Cn2cnc3ccccc32)cc1 (stereo not drawn) | -0.64% |
| Cc1nc2nc(SCC(=O)c3ccccc3)[nH]c2cc1Br | -5.84% |
| CCOc1ccc(Cn2nnc(C(=O)NCc3ccccc3)c2N)cc1 | 55.6% (active) |
| COc1cc(C#Cc2ccc3cc(CCCO)oc(=O)c3c2)cc(OC)c1 | 26.9% |
| CC1(C(=O)NCc2ccccc2)CN(S(C)(=O)=O)CC(=O)N1CC(F)(F)F (stereo not drawn) | -8.96% |
| O=C(NCCN1CCOCC1)C1CCN(S(=O)(=O)c2ccccc2)CC1 | 1.73% |
| CCn1c(COc2c(C)cccc2C)nnc1SCc1nc2ccccc2c(=O)[nH]1 | 2.03% |
| CCOc1ccc(C(=O)NC(=S)Nc2ccc(NC(=O)C(C)C)cc2)cc1[N+](=O)[O-] | 38.4% |
| C/C(=N/NC(=O)CCc1ccccc1)c1ccco1 | -8.62% |
| COC(=O)c1ccc2nc(-c3cccc(Br)c3)c(Cc3ccccc3C(F)(F)F)n2c1 | -12.6% |
| Cc1cccc(N2CCN(Cc3nc(C4CC4)no3)CC2)n1 | -31.7% |
| CCNS(=O)(=O)c1ccc(CCC(=O)N2CCN(c3ccc(OC)cc3)CC2)cc1 | 8.27% |
| CCOc1cc(/C=N/NC(=O)c2cc(-c3ccccc3)nc3ccccc23)ccc1O | 51.5% (active) |
| CCCNC(=O)C[C@@H]1CC[C@@H]2[C@H](COC[C@H](O)CN2C(=O)c2cc(Cl)cc(Cl)c2)O1 | -27.3% |
| O=C(CC[C@H]1O[C@@H](n2ccc(=O)[nH]c2=O)[C@H](O)[C@@H]1O)N[C@H](Cc1ccccc1)C(=O)NCCCN1CCCC1=O | -13.5% |
| N#Cc1ccc(C(C(=O)NCc2ccccc2)n2c(=O)c(-c3ccco3)nc3ccccc32)cc1 (stereo not drawn) | -2.89% |
| COc1ccccc1CCn1cnc(-c2ccccc2)c1C(C)C | 20% |
| CSc1ncnc2c1ncn2CC(=O)C1CCC2C3CCC4=CC(=O)CCC4(C)C3CCC12C (stereo not drawn) | 61.8% (active) |
| COc1ccc(-c2[nH]ncc2/C=N/NC(=O)c2cc(Br)ccc2O)c(OC)c1 | -4.36% |
| Cc1ccc(O)c(NC(=S)NC(=O)COc2ccc(Br)cc2)c1 | 98.5% (active) |
| O=C(O)C1C2C=CC(O2)C1C(=O)NCCc1cccc(Cl)c1 (stereo not drawn) | 70.5% (active) |

| Structure (SMILES) | inhibition |
| --- | --- |
| O=C1C(Cl)=C(Oc2ccccc2)C(=O)c2ccccc21 | 50.9% (active) |
| O=C(N/N=C/c1ccccc1O)/C(=C/c1ccccc1)CCO | 12.2% |
| CCC1CCCCN1CCNS(=O)(=O)c1ccc2c(c1)CCN2C(C)=O (stereo not drawn) | -5.09% |
| CCOc1ncccc1C(=O)OCC(=O)Nc1cccc(S(=O)(=O)N2CCCCCC2)c1 | 63.8% (active) |
| CCCCNC(=O)C[C@@H]1C[C@@]2(C(=O)OC)CC(C)(C)CC=C2N(Cc2ccco2)C1=O | -0.44% |
| Cc1c(C(=O)NCc2ccc(C#N)cc2)sc(=O)n1Cc1ccc(C(=O)N(C)C)cc1 | 0.09% |
| C/C(=N\Nc1ncc(Cl)cc1Cl)c1ccc(S(=O)(=O)NCc2ccco2)cc1 | 49.3% (active) |
| O=C(C(=O)N1CCN(c2ccccc2)CC1)c1ccc2c(c1)OCO2 | -15% |
| CCOC(=O)c1cccc(NC(=O)CN(c2ccc(C)cc2)S(=O)(=O)c2c(C)noc2C)c1 | 72.2% (active) |
| CCS(=O)(=O)c1ccc(-c2cccc(NC(=O)c3ccc(Br)o3)c2)nn1 | 13.4% |
| CCOc1ccc(N(C)S(=O)(=O)c2cnc[nH]2)cc1 | -13.2% |
| CN[C@H]1C[C@H]2c3[nH]c4c(-c5ccccc5)cccc4c3CCN2C(=O)[C@H]1[C@H](C)O | 15.3% |
| CCC(C)CN1C(=O)CN(S(C)(=O)=O)CC1(C)C(=O)Nc1ccc2c(c1)OCCO2 (stereo not drawn) | -7.39% |
| CCOc1ccc(NC(=O)Nc2ccc(N(C)C(C)=O)cc2)cc1 | 51.5% (active) |
| CCc1ccc2oc(-c3ccc(N)cc3)nc2c1 | 8.65% |
| CC(C)c1cc(Cn2c3ccccc3c(=O)n2C(C)Cn2cc(C3CC3)nn2)on1 (stereo not drawn) | -16% |
| O=C(NC(Cc1ccccc1)C(=O)N1CCCC1C(=O)O)c1ccccc1 (stereo not drawn) (Bz-Phe-Pro-OH; configuration not given here) | -24.6% |
| O=C(CCc1ccccc1)NNC(=O)COc1ccc(Cl)cc1 | -2.05% |
| CC(C)(C)C(=O)c1c(N)[nH]c(C(=O)c2ccccc2)c1-c1ccc(F)cc1 | 2.74% |
| O=C(COC(=O)c1ccc(S(=O)(=O)N2CCc3ccccc3C2)cc1)NC(=O)NCc1ccco1 | 0.28% |
